In ChEMBL document CHEMBL1141019, “New cyclic tetrapeptides from Nonomuraea sp. TA-0426 that inhibit glycine transporter type 1 (GlyT1)” (Bioorg Med Chem Lett, 2008):
Residues, ends and D or L forms follow the SMILES beside them.

What follows are molecules tested on T98G (assay: Inhibition of [3H]glycine uptake in human T98G cells).
Format: functional, cell-based
In short: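 T98G cells (2 × 10⁴ cells/well) plated, held 24 h at 37 °C in humidified incubator; washed, then exposed at room temperature to 250 nM [³H]-glycine plus test sample for 15 min. Cells washed, lysed in 0.5 M NaOH, radioactivity read by scintillation counting. IC50 from nonlinear regression curve fit; means of two experiments.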

| SMILES | IC50 [nM] |
| --- | --- |
| CC[C@H](C)[C@@H]1NC(=O)[C@H](Cc2cn(OC)c3ccccc23)NC(=O)[C@H](CCCCC(C)=O)NC(=O)[C@H]2CCCCN2C1=O | 71.8 |
| CC(C)[C@@H]1NC(=O)[C@H](Cc2ccccc2)NC(=O)[C@H]([C@H](C)[C@@H](C)O)NC(=O)[C@H](C(C)C)NC1=O | 4 |
| CC[C@H](C)[C@@H]1NC(=O)[C@H](Cc2ccccc2)NC(=O)[C@H]([C@@H](C)CC)NC(=O)[C@H]([C@@H](C)CC)NC(=O)[C@H]([C@@H](C)CC)NC(=O)[C@H]([C@@H](C)CC)NC1=O (cyclo(FIIIII)) | 1680 |
| CC[C@H](C)[C@@H]1NC(=O)[C@H](Cc2ccccc2)NC(=O)[C@H]([C@@H](C)CC)NC(=O)[C@H]([C@@H](C)CC)NC(=O)[C@H]([C@@H](C)CC)NC1=O (cyclo(FIIII)) | 655 |
| CC[C@H](C)[C@@H]1NC(=O)[C@H](Cc2ccccc2)NC(=O)[C@H]([C@@H](C)CC)NC(=O)[C@H]([C@@H](C)CC)NC1=O (cyclo(FIII)) | 21.2 |

Further lines, results first:

| IC50 [nM] | SMILES |
| --- | --- |
| 16400 | CC[C@H](C)[C@H](N)C(=O)N[C@H](C(=O)N[C@H](C(=O)N[C@@H](Cc1ccccc1)C(=O)O)[C@@H](C)CC)[C@@H](C)CC (H-IIIF-OH) |
| 5.5 | CC[C@H](C)[C@@H]1NC(=O)[C@H](Cc2ccccc2)NC(=O)[C@H]([C@H](C)[C@@H](C)O)NC(=O)[C@H](C(C)C)NC1=O |
| 12.5 | CC[C@H](C)[C@@H]1NC(=O)[C@H](Cc2ccccc2)NC(=O)[C@H]([C@H](CS(=O)(=O)O)C(C)=O)NC(=O)[C@H]([C@@H](C)CC)NC1=O |
| 3.5 | CC[C@H](C)[C@@H]1NC(=O)[C@H](Cc2ccccc2)NC(=O)[C@H]([C@H](C)[C@@H](C)O)NC(=O)[C@H]([C@@H](C)CC)NC1=O |
| 4.8 | CN(CC[C@@H](Oc1ccc(-c2ccccc2)cc1)c1ccc(F)cc1)CC(=O)O |
| 5 | CC[C@H](C)[C@@H]1NC(=O)[C@H](C(C)C)NC(=O)[C@H](Cc2ccccc2)NC(=O)[C@H]([C@H](C)[C@@H](C)O)NC1=O |
